The record followed here is ChEMBL document CHEMBL1817567, “Design of benzimidazole- and benzoxazole-2-thione derivatives as inhibitors of bacterial hyaluronan lyase” (Eur J Med Chem, 2011).

Data set [1] is described as follows: Inhibition of Streptococcus agalactiae 4755 hyaluronidase at pH 7.4 after 3 hrs by turbidimetric analysis. The essentials:
(§1)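 Same turbidimetric hyaluronan-lyase assay at pH 7.4 (citrate–phosphate/NaCl): SagHyal4755 2.9 ng, hyaluronan (2 mg/ml stock), BSA, 3.8% DMSO final, 3 h at 37 °C. CTAB (2.5%, in 0.5 M NaOH) precipitation, 20 min at 25 °C, A600. Activity scaled between no-inhibitor and no-enzyme samples.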

Data set [2] concerns the target T1, Hyaluronidase (Bos taurus) (UniProt Q8SQG8+Q5E985). Description: Inhibition of bovine testes hyaluronidase at 200 uM after 30 mins at pH 5 by turbidimetric analysis. The class given is protein assay.
In data set [3] the target is T1, Hyaluronidase (Bos taurus). As to the kind of experiment: Inhibition of bovine testes hyaluronidase at 380 uM after 30 mins at pH 5 by turbidimetric analysis. It counts as protein assay.
In data set [4] the target is T1, Hyaluronidase (Bos taurus). As to the kind of experiment: Inhibition of bovine testes hyaluronidase at 49 uM after 30 mins at pH 5 by turbidimetric analysis. It counts as protein assay.
Data set [5] addresses T1, Hyaluronidase (Bos taurus). As to the kind of experiment: Inhibition of bovine testes hyaluronidase at 4200 uM after 30 mins at pH 5 by turbidimetric analysis. The class given is protein assay.
Data set [6] addresses T1, Hyaluronidase (Bos taurus). Description: Inhibition of bovine testes hyaluronidase at 460 uM after 30 mins at pH 5 by turbidimetric analysis. It counts as protein assay.
The target of data set [7] is T1, Hyaluronidase (Bos taurus). As to the kind of experiment: Inhibition of bovine testes hyaluronidase at 180 uM after 30 mins at pH 5 by turbidimetric analysis. The class given is protein assay.
Data set [8] deals with T1, Hyaluronidase (Bos taurus). Description: Inhibition of bovine testes hyaluronidase at 190 uM after 30 mins at pH 5 by turbidimetric analysis. The class given is protein assay.
Data set [9] deals with T1, Hyaluronidase (Bos taurus). Description: Inhibition of bovine testes hyaluronidase at 170 uM after 30 mins at pH 5 by turbidimetric analysis. The class given is protein assay.
In data set [10] the target is T1, Hyaluronidase (Bos taurus). Description: Inhibition of bovine testes hyaluronidase at 100 uM after 30 mins at pH 5 by turbidimetric analysis. The class given is protein assay.
For data set [11], the target named is T1, Hyaluronidase (Bos taurus). Description: Inhibition of bovine testes hyaluronidase at 400 uM after 30 mins at pH 5 by turbidimetric analysis. The class given is protein assay.
Data set [12] has as its target T1, Hyaluronidase (Bos taurus). Description: Inhibition of bovine testes hyaluronidase at 3800 uM after 30 mins at pH 5 by turbidimetric analysis. The class given is protein assay.
The target in data set [13] is T1, Hyaluronidase (Bos taurus). Description: Inhibition of bovine testes hyaluronidase at 130 uM after 30 mins at pH 5 by turbidimetric analysis. The class given is protein assay.
Data set [14] concerns the target T1, Hyaluronidase (Bos taurus). As to the kind of experiment: Inhibition of bovine testes hyaluronidase at 63 uM after 30 mins at pH 5 by turbidimetric analysis. The class given is protein assay.
Data set [15] concerns the target T1, Hyaluronidase (Bos taurus). Description: Inhibition of bovine testes hyaluronidase at 80 uM after 30 mins at pH 5 by turbidimetric analysis. It counts as protein assay.
Data set [16] deals with T1, Hyaluronidase (Bos taurus). Description: Inhibition of bovine testes hyaluronidase at 2000 uM after 30 mins at pH 5 by turbidimetric analysis. It counts as protein assay.
Data set [17] deals with T1, Hyaluronidase (Bos taurus). As to the kind of experiment: Inhibition of bovine testes hyaluronidase at 150 uM after 30 mins at pH 5 by turbidimetric analysis. The class given is protein assay.
Data set [18] in a line: Aqueous solubility of the compound in water. The class given is physicochemical. In a few lines:
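Turbidity at 600 nm of test compound in DMSO added to citrate–phosphate buffer (pH 5 and pH 7.4), water and BSA (0.2 mg/ml stock), at various concentrations, read against a water reference. Enzyme testing used only concentrations showing no turbidity.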

Data set [19] has as its system Streptococcus agalactiae. As to the kind of experiment: Inhibition of Streptococcus agalactiae 4755 hyaluronidase at 460 uM after 30 mins at pH 5.0 by turbidimetric analysis. The essentials: (§2)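 SagHyal4755 (2.9 ng) with BSA and hyaluronan (2 mg/ml stock) in citrate–phosphate/NaCl buffer pH 5.0, 3.8% DMSO final, 30 min at 37 °C. Stopped by alkaline 2.5% CTAB, then 20 min at 25 °C. Residual-substrate turbidity read at 600 nm; no-inhibitor sample = 100%, no-enzyme sample = 0% activity. Enzyme-free compound controls were run.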

Data set [20] has as its system Streptococcus agalactiae. Description: Inhibition of Streptococcus agalactiae 4755 hyaluronidase at 400 uM after 30 mins at pH 5.0 by turbidimetric analysis. The essentials: as §2
In data set [21] the test system is Streptococcus agalactiae. Description: Inhibition of Streptococcus agalactiae 4755 hyaluronidase at 200 uM after 3 hrs at pH 7.4 by turbidimetric analysis. The essentials:
as §1

Data set [22] concerns Streptococcus agalactiae. Description: Inhibition of Streptococcus agalactiae 4755 hyaluronidase at 200 uM after 30 mins at pH 5.0 by turbidimetric analysis. In a few lines:
as §2

The test system of data set [23] is Streptococcus agalactiae. As to the kind of experiment: Inhibition of Streptococcus agalactiae 4755 hyaluronidase at 49 uM after 30 mins at pH 5.0 by turbidimetric analysis. The essentials: as §2
Data set [24] deals with Streptococcus agalactiae. Description: Inhibition of Streptococcus agalactiae 4755 hyaluronidase at 100 uM after 30 mins at pH 5.0 by turbidimetric analysis. The essentials:
as §2

Data set [25] deals with Streptococcus agalactiae. As to the kind of experiment: Inhibition of Streptococcus agalactiae 4755 hyaluronidase at 380 uM after 30 mins at pH 5.0 by turbidimetric analysis. In a few lines: as §2

In brackets after ≈: the same amount, converted by molar mass. Activity calls are given as the source filed them. No cut-off for these calls is given here.

The IC50 is the concentration needed to halve the response being measured. A lower IC50 goes with higher potency. What is called inhibition is the change of the read-out against control, counted positive when it falls. In general, solubility refers to how much of the substance goes into solution per volume. Read a high solubility as much dissolved substance. For `CC(=O)n1c(=S)[nH]c2ccccc21`, in data set [1], half-maximal inhibition (IC50) was put at 17 µM. In addition, the inhibition result in data set [2], in data set [3], in [4], in data set [5], in [6] and in data set [7] was “inactive” in each case. The inhibition entry in data set [8], in data set [9], in [10], in data set [11], in data set [12] and in data set [13] was “inactive” each time. Further, the inhibition result in data set [14], in data set [15], in data set [16] and in [17] was “inactive” in each case. In [18], this molecule returned a solubility of 460 µM (≈ 88.4 µg/mL). For the same molecule, the inhibition with Streptococcus agalactiae [19] is 20%.

The molecule `O=C(c1cccc(Cl)c1)n1c(=S)[nH]c2ccccc21` returned a 50% inhibitory concentration (IC50) in [1] of 70 µM. Moreover, the inhibition entry in data set [2], in [3], in [4], in data set [5], in [6] and in data set [7] was “inactive” throughout. Besides, the inhibition result in [8], in data set [9], in data set [10], in [11], in [12] and in data set [13] was “inactive” in each case. Besides, the inhibition result in [14], in data set [15], in data set [16] and in [17] was “inactive” in each case. In data set [18], this molecule gave a solubility of 400 µM (≈ 116 µg/mL). In the data set with Streptococcus agalactiae [20], the inhibition was determined as 16%.

Take `CC(=O)n1c(=O)n(C(C)=O)c2ccccc21`: the inhibition in the data set on Streptococcus agalactiae [21] turned out to be 10%. The inhibition entry in [2], in data set [3], in data set [4], in data set [5], in data set [6] and in [7] was “inactive” each time. Moreover, the inhibition result in data set [8], in [9], in data set [10], in data set [11], in [12] and in [13] was “inactive” in each case. Moreover, the inhibition entry (in [14]; in data set [15]; in data set [16]; in [17]; in the data set on Streptococcus agalactiae [22]) was “inactive” each time. For the same molecule, in data set [18], the solubility turned out to be 200 µM (≈ 43.6 µg/mL).

In data set [1], `COC(=O)c1ccc2oc(=S)n(C(=O)CCc3ccccc3)c2c1` displayed a 50% inhibitory concentration (IC50) of 21 µM. For the same molecule, the inhibition entry in [2], in data set [3], in [4], in data set [5], in data set [6] and in [7] was “inactive” throughout. Moreover, the inhibition entry in [8], in data set [9], in data set [10], in data set [11], in data set [12] and in data set [13] was “inactive” in each case. Further, the inhibition entry in data set [14], in data set [15], in data set [16] and in data set [17] was “inactive” throughout. The solubility in data set [18] turned out to be 200 µM (≈ 68.3 µg/mL). The molecule further displayed an inhibition in the data set with Streptococcus agalactiae [22] of 56%.

As for `CCCCCC(=O)n1c(=S)n(C(C)=O)c2ccccc21`, the IC50 in data set [1] came out at 12 µM. For the same molecule, the inhibition result in data set [2], in data set [3], in data set [4], in [5], in data set [6] and in data set [7] was “inactive” in each case. Further, the inhibition entry in data set [8], in data set [9], in data set [10], in data set [11], in data set [12] and in data set [13] was “inactive” in each case. The inhibition entry in [14], in data set [15], in data set [16] and in data set [17] was “inactive” throughout. Moreover, the concentration in solution in data set [18] (solubility) was 49 µM (≈ 14.2 µg/mL). The molecule further came in with an inhibition in the data set on Streptococcus agalactiae [23] of 50%.

`O=C(CCc1ccccc1)n1c(=S)[nH]c2ccccc21` returned a half-maximal inhibitory concentration (IC50) in data set [1] of 29 µM. The inhibition entry in data set [2], in data set [3], in data set [4], in [5], in [6] and in data set [7] was “inactive” throughout. Moreover, the inhibition entry in [8], in data set [9], in [10], in data set [11], in data set [12] and in data set [13] was “inactive” in each case. Moreover, the inhibition entry in data set [14], in data set [15], in data set [16] and in data set [17] was “inactive” each time. Also, in data set [18], the concentration in solution (solubility) was 100 µM (≈ 28.2 µg/mL). The inhibition with Streptococcus agalactiae [24] came to 5%.

For `CCn1c(=S)n(C(C)=O)c2ccccc21`, the IC50 in [1] turned out to be 19 µM. The inhibition entry in data set [2], in [3], in [4], in data set [5], in data set [6] and in [7] was “inactive” in each case. The inhibition entry in [8], in data set [9], in [10], in data set [11], in data set [12] and in data set [13] was “inactive” in each case. The inhibition entry in data set [14], in [15], in [16] and in data set [17] was “inactive” in each case. In data set [18], this molecule showed a solubility of 380 µM (≈ 83.7 µg/mL). Moreover, the inhibition with Streptococcus agalactiae [25] amounted to 10%.

In [1], `CCCCCCCCCC(=O)n1c(=S)oc2ccccc21` gave a 50% inhibitory concentration (IC50) of 25 µM. In addition, the inhibition result in data set [2], in data set [3], in data set [4], in [5], in data set [6] and in data set [7] was “inactive” in each case. Further, the inhibition result in [8], in data set [9], in [10], in [11], in [12] and in data set [13] was “inactive” in each case. Moreover, the inhibition entry in data set [14], in data set [15], in data set [16] and in data set [17] was “inactive” each time. Also, the concentration in solution in [18] (solubility) came to 100 µM (≈ 30.5 µg/mL). In the data set with Streptococcus agalactiae [24], this molecule showed an inhibition of 41%.
